The results in this text go back to ChEMBL document CHEMBL4145633, “Linfuranones B and C, Furanone-Containing Polyketides from a Plant-Associated Sphaerimonospora mesophila” (2018).

Test [1] in a line: Induction of preadipocyte differentiation into matured adipocyte in mouse ST-13 cells at 20 uM incubated for 2 to 8 days followed by compound wash out measured on day 12 by oil red O staining based phase contrast microscopy relative to control. Format: functional. In short, it runs like this: (§1)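 Mouse ST-13 preadipocytes were seeded on day 1 at 1 × 10^4 cells/mL in DME/F-12 with 10% FBS and penicillin/streptomycin, at 37 °C under 5% CO2. Medium containing compound, or 20 nM rosiglitazone as positive control, was renewed on days 2, 5 and 8. On day 12 cells were formalin-fixed, rinsed in 60% 2-propanol, stained with 0.24% Oil Red O and imaged by phase-contrast microscopy at 100×.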

The next test deals with Escherichia coli. The test can be described thus: Antibacterial activity against Escherichia coli at 25 ug/ml. It counts as functional, organism-based.
A further test has as its system Micrococcus luteus. Put plainly: Antibacterial activity against Micrococcus luteus at 25 ug/ml. Format: functional, organism-based.
In a further test the test system is Candida albicans. Put plainly: […] activity against Candida albicans at 25 ug/ml. Format: functional, organism-based.
Test [2] can be described thus: Induction of preadipocyte differentiation into matured adipocyte in mouse ST-13 cells at 40 uM incubated for 2 to 8 days followed by compound wash out measured on day 12 by oil red O staining based phase contrast microscopy relative to control. It counts as functional. The method, boiled down: as §1

Activity calls are given as the source filed them. The calls are words filed in the database; no cut-off is given here.

As to `CC1=C(C[C@H](O)CC/C=C/C=C/[C@@H](C)[C@@H](O)/C(C)=C/[C@@H](C)O)OC(C)(O)C1=O` (stereo partly specified), the Activity in test [1] is on record as 9%.

For `CCCCC(=O)O[C@H](C)/C=C(\C)[C@H](O)[C@H](C)/C=C/C=C/CC[C@@H](O)CC1=C(C)C(=O)C(C)(O)O1` (stereo partly specified), the result with Escherichia coli, in the test on Micrococcus luteus and in the test with Candida albicans was inactive. For the same molecule, the Activity in test [2] was found to be 33%; in test [1], 22%.

`CCCCC(=O)[C@H](C)/C=C(\C)[C@H](O)[C@H](C)/C=C/C=C/CC[C@@H](O)CC1=C(C)C(=O)C(C)(O)O1` (stereo partly specified): the result with Escherichia coli, with Micrococcus luteus and in the test on Candida albicans was inactive. The Activity in test [2] amounted to 73%; in test [1] it was 45%.
